Results of several laboratories.
Protocols differ between the studies behind these lines.

SMILES | cell line | test | setting | endpoint | result
CCCCCCCCc1ccc(C(=O)Nc2ccccc2C(=O)OCC)cc1 | PC-3 | cell growth or viability, MTT | 72 h | IC50 | > 100000 nM
CC(=O)O[C@H]1C[C@H](O[C@H]2[C@@H](O)C[C@H](O[C@H]3[C@@H](O)C[C@H](O[C@H]4CC[C@@]5(C)[C@H](CC[C@@H]6[C@@H]5C[C@@H](O)[C@]5(C)[C@@H](C7=CC(=O)OC7)CC[C@]65O)C4)O[C@@H]3C)O[C@@H]2C)O[C@H](C)[C@H]1O[C@@H]1O[C@H](CO)[C@@H](O)[C@H](O)[C@H]1O | A549 | cell growth or viability, MTT | 5 µM, 24 h | inhibition | 74.8%
CC(C)(C)OC(=O)N1CCN(c2ccc(-c3cnc4[nH]cc(C(=O)c5ccc(F)cc5)c4c3)cn2)CC1 | A549 | cell growth or viability, MTT | 10 µM, 48 h | viability | 76.3%
Nc1nc2c(c(=O)[nH]1)C[C@@H](CCc1ccc(C(=O)N[C@@H](CCC(=O)O)C(=O)O)cc1)CN2 | R2/PCFT4 | cell growth or viability | 96 h, pH 7.2 | IC50 | 248 nM
O=C(c1ccc(F)cc1)c1c[nH]c2ncc(-c3ccnc(N4CCOCC4)c3)cc12 | A549 | cell growth or viability, MTT | 10 µM, 48 h | viability | 94.1%
Nc1nc2sc(CCCCc3ccc(C(=O)N[C@@H](CCC(=O)O)C(=O)O)cc3)cc2c(=O)[nH]1 | R2/PCFT4 | cell growth or viability | 96 h, pH 7.2 | IC50 | > 1000 nM
Cc1cc(C)cc(COc2cc3c(cc2OCc2cc(C)cc(C)c2)[C@H]2C[C@](O)(Cc4cn(CC(=O)Nc5ccc(S(=O)(=O)F)cc5)nn4)C[C@H](C)N2CC3)c1 | PC-3 | cell growth or viability, MTT |  | IC50 | 1330 nM
CCC(=O)Oc1cccc2c1C(=O)C=CC2=O | HFF-1 | cell growth or viability, MTT | 48 h | IC50 | 7800 nM
O=C(O)CCCc1ccc(N(CCCl)CCCl)cc1 | PC-3 | cell growth or viability, CCK-8 | 48 h | IC50 | > 50000 nM
CN1CCN(c2ccc(-c3cnc4[nH]cc(C(=O)c5ccc(F)cc5)c4c3)cc2)CC1 | A549 | cell growth or viability, MTT | 10 µM, 48 h | viability | 73%
O=C1C=CC(=O)c2ccccc21 | HFF-1 | cell growth or viability, MTT | 48 h | IC50 | 26700 nM
O=C(O)CCn1cc(C(=O)c2ccc(F)cc2)c2cc(-c3ccc(N4CCNCC4)nc3)cnc21 | A549 | cell growth or viability, MTT | 10 µM, 48 h | viability | 88.5%
C[C@@H]1C[C@@H]([C@H](O)CC2CC(=O)NC(=O)C2)C(=O)[C@@H](C)C1 | NIH3T3 | cell growth or viability, MTT | 24 h | IC50 | 800 nM
CNC(=O)c1cc(Oc2ccc(NC(=O)Nc3cc(C(C)(C)C)nn3-c3ccc4ncccc4c3)c(F)c2)ccn1 | HUVEC | cell migration |  | IC50 | 0.022 nM
COc1ccc(C(=O)c2c[nH]c3ncc(-c4ccc(N5CCN(S(C)(=O)=O)CC5)nc4)cc23)cc1 | A549 | cell growth or viability, MTT | 10 µM, 48 h | viability | 80.2%
N[C@@H](Cc1ccc(N(CCCl)CCCl)cc1)C(=O)O | PC-3 | cell growth or viability, CCK-8 | 48 h | IC50 | > 50000 nM
Cc1cc(C)cc(COc2cc3c(cc2OCc2cc(C)cc(C)c2)[C@H]2C[C@](O)(Cc4cn(-c5ccc(S(=O)(=O)F)cc5)nn4)C[C@H](C)N2CC3)c1 | PC-3 | cell growth or viability, MTT |  | IC50 | 392 nM
